Structures are written as SMILES. Calls of active or inactive are those of the source.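 Rule for the calls: active = inhibition at or above 75%; inactive = inhibition below 75%.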

NADPH oxidase 1 (Homo sapiens), sequence (Q9Y5S8 whole entry, looked up): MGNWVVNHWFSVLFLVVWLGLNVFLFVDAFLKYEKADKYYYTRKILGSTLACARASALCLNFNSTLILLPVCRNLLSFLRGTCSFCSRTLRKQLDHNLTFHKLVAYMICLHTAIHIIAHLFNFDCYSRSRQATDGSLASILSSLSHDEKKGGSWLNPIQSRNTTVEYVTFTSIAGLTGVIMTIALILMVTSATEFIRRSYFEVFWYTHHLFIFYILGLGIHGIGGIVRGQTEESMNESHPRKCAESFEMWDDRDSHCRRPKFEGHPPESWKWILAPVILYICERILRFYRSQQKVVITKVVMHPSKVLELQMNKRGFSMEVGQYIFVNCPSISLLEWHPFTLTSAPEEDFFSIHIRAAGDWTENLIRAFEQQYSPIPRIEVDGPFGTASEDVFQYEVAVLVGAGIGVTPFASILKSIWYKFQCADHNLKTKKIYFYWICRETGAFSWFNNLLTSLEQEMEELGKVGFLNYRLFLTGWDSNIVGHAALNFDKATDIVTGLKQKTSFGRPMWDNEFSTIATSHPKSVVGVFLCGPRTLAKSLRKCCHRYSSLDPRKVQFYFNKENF

This assay addresses NADPH oxidase 1 (Homo sapiens) (UniProt Q9Y5S8). Nature of the assay: NOX1 inhibitors in transfected HEK293 cells, late-stage follow-up, orthogonal assay for NOX1 inhibitor project, cell-based, HEK/293, percent inhibition, luminescence (AID 2545). The settings on record: NOX1-transfected HEK293, luminol ROS chemiluminescence; at 100 µM; hits give high values. In outline:
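System – HEK293 cells expressing Nox1, NoxO1, NoxA1, active Rac1 · Reagent – luminol with horseradish peroxidase · Dosing – one dose, 100 µM nominal · Timing – 2 h compound pre-incubation before luminol · Technique – luminol chemiluminescence of intracellular ROS · Read-out basis – % inhibition of ROS chemiluminescence · Replication – single well per compound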
As a reminder, the inhibition is the drop in the measured response relative to a control, in per cent. Consider `CN(C)c1ccc(/C=N/Nc2c(Cl)cncc2Cl)cc1`, for which the inhibition is 100%. For `COCCCNC(=S)NNC(=S)Nc1ccccc1` the value was 9.5% (inactive); for `COc1ccccc1NNC(=O)c1cc(C(C)(C)C)nn1Cc1ccccc1`, 63.6% (inactive); for `COc1cc(-c2nc(-c3ccccc3)c(-c3ccccc3)[nH]2)ccc1O`, 108%. For `O=c1c(Cl)c2oc3ccccc3nc-2c2ccccc12` the value was 52% (inactive).

As to `CN(C)c1ccc(NC(=O)Nc2ccc(OCc3ccccc3)cc2)cc1`, the inhibition is 121%. With `Nc1nc(NCc2c(Cl)cccc2Oc2ccccc2)n[nH]1` the figure was 2.15% (inactive). For `COc1cccc(NC(=S)NNC(=S)NC2CC3CCC2C3)c1` (stereo unspecified) the value was 106%. For `COc1ccc(N(C)CC(=O)O)c(C(=O)O)c1` the value was -18.5% (inactive); for `FC(F)(F)c1ccc2c(c1)Nc1ccccc1S2`, 107%; for `Cc1noc(C)c1C(=O)Nc1ccc(N2CCOCC2)nc1N1CCOCC1`, -55.4% (inactive). Take `Cc1cc(C(=O)NNc2cc(Cl)ccc2Cl)no1`: the inhibition was -23.5% (inactive). For `COc1cc2ncnc(NNC(=O)c3cccs3)c2cc1OC` the value was 46.4% (inactive); for `CC(C)(C)c1csc(NNC(=O)c2ccc(Cl)cc2)n1`, -43.1% (inactive). As for `CC1(C)CC(Nc2ccc(Nc3ccccc3)cc2)CC(C)(C)N1`, the inhibition is 104%.

Regarding `O=C(NNc1c([N+](=O)[O-])cc(C(F)(F)F)cc1[N+](=O)[O-])c1ccccc1-n1cccc1`, the inhibition is 54.6% (inactive).

Regarding `Cc1cc(Cl)ccc1NC(=S)NNC(=S)Nc1ccc(F)cc1`, the inhibition was 99.9%.

On to `Nc1nc(Nc2ccccc2)n[nH]1`, for which the inhibition was -15.1% (inactive). With `Cc1cc(Br)c(NC(=S)NNc2ccccc2)c(Br)c1` the figure was 5.12% (inactive).

For `c1ccc2c(c1)Nc1nc3ccccc3nc1N2`, the inhibition is 79.5%.

In the case of `O=C(Oc1ccccc1N1CCCCC1)c1sc2ccccc2c1Cl`, the inhibition is 57.6% (inactive). For `Nc1nc(NCc2ccccn2)n[nH]1` the value was 24.8% (inactive); for `O=c1[nH]c2ccsc2c(=O)n1CCO`, -0.39% (inactive). Regarding `CC(C)C(=O)NNc1nc2c(c(=O)n(C)c(=O)n2C)n1Cc1ccc(Cl)cc1`, the inhibition is -18.6% (inactive). As for `ON/C=N/c1nnc(C(F)(F)F)s1`, the inhibition was 1.45% (inactive).

Consider `COc1ccc(Cl)cc1NC(=O)Nc1ccc(N(C)C)cc1`, for which the inhibition is 100%. On to `COc1cccc(NC(=S)NNc2ccc([N+](=O)[O-])cc2)c1`, for which the inhibition was -84% (inactive). For `Cc1cc(S(=O)(=O)NNc2ncnc3c2cnn3C)c(C)cc1Cl` the value was -0.65% (inactive); for `S=C(NNc1nccc(-c2cccnc2)n1)Nc1ccccc1`, -62.4% (inactive). Turning to `O=C(Oc1ccccc1N1CCOCC1)c1cccs1`, the inhibition was 40.4% (inactive). With `Cn1nc(-c2ccccc2)c(O)c(N=Nc2ccccc2)c1=O` the figure was -55.7% (inactive). Regarding `NS(=O)(=O)c1ccc(NNC(=O)c2c(F)cccc2Cl)cc1`, the inhibition is -10.4% (inactive). Regarding `CCOC(=O)C1=C(Nc2ccc(OC(C)=O)cc2)C(=O)N(C(C)(C)C)C1`, the inhibition is 2.42% (inactive). With `O=C(N/N=C/c1ccc(O)cc1)N/N=C/c1ccc(O)cc1` the figure was 83.4%; with `COc1ccc(OC(=O)c2ccc3ncccc3c2)cc1`, -50.4% (inactive). With `O=C(NNc1c([N+](=O)[O-])cc(C(F)(F)F)cc1[N+](=O)[O-])c1ccco1` the figure was 5.79% (inactive); with `Cn1cnc(S(=O)(=O)Nc2ccc(N3CCCCC3)cc2)c1`, 58.9% (inactive). For `CC(=O)Oc1ccc(OC(C)=O)c2c1[C@@H]1C=C[C@H]2CC1` the value was 1.35% (inactive); for `O=c1[nH]nc(N2CCSCC2)[nH]1`, -55.4% (inactive). For `Nc1nc(NCc2ccccc2OC(F)(F)F)n[nH]1`, the inhibition is 26.1% (inactive).

`Cc1nc(C(F)(F)F)c(C(=O)NNc2ncc(C(F)(F)F)cc2Cl)s1`: the inhibition is 49.4% (inactive).
